{"source": "paper PMC4207537", "about": "(Journal of Medicinal Chemistry, 2014)", "key": {"[1]": {"system": "M. tuberculosis (H37Rv)", "assay": "MIC, microbroth dilution, M. tuberculosis", "format": "cell-based", "conditions": "Mycobacterium tuberculosis, read-out: MIC M. tuberculosis (H37Rv)"}, "[2]": {"system": "S. aureus Newman", "assay": "Macromolecular synthesis", "format": "cell-based, Staphylococcus aureus", "conditions": "4× MIC"}, "[3]": {"system": "S. aureus Newman", "assay": "Membrane potential, DiOC2", "format": "cell-based, Staphylococcus aureus", "conditions": "DiOC2(3); up to 4× MIC", "summary_of_the_method": "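Flow cytometry with the membrane-potential probe DiOC2(3) on S. aureus Newman grown in Mueller–Hinton II to OD600nm ≈ 0.3 and exposed to test compound. CCCP served as positive control and vancomycin as negative control. Three biological replicates were run.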"}, "[4]": {"target": "T1, E. coli topoisomerase I (Escherichia coli, UniProt P06612)", "T1 sequence (P06612 1-865)": "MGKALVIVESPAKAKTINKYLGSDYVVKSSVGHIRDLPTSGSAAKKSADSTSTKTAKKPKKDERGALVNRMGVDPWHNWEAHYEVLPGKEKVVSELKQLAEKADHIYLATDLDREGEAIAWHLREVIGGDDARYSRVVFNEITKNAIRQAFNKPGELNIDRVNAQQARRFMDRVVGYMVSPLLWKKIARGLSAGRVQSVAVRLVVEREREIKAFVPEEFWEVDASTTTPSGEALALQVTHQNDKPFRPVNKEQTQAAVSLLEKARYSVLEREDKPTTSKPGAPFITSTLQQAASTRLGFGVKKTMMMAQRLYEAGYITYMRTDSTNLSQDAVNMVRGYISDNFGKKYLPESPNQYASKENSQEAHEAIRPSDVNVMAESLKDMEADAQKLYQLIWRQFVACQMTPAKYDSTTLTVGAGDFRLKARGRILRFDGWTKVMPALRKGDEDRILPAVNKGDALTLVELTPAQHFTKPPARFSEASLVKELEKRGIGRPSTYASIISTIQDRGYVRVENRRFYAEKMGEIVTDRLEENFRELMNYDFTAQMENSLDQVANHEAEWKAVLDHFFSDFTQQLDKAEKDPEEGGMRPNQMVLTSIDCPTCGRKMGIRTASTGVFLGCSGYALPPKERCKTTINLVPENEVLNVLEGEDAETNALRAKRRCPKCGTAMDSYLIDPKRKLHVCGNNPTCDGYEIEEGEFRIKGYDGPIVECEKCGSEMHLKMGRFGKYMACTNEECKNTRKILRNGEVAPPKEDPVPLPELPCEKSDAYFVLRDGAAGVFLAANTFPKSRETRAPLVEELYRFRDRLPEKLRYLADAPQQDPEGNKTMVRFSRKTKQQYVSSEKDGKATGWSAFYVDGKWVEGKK", "assay": "Relaxation activity of E. coli topoisomerase I", "format": "biochemical"}, "[5]": {"target": "E. coli topoisomerase IV (Escherichia coli, UniProt P0AFI2+P20083)", "sequence (P0AFI2 whole entry)": "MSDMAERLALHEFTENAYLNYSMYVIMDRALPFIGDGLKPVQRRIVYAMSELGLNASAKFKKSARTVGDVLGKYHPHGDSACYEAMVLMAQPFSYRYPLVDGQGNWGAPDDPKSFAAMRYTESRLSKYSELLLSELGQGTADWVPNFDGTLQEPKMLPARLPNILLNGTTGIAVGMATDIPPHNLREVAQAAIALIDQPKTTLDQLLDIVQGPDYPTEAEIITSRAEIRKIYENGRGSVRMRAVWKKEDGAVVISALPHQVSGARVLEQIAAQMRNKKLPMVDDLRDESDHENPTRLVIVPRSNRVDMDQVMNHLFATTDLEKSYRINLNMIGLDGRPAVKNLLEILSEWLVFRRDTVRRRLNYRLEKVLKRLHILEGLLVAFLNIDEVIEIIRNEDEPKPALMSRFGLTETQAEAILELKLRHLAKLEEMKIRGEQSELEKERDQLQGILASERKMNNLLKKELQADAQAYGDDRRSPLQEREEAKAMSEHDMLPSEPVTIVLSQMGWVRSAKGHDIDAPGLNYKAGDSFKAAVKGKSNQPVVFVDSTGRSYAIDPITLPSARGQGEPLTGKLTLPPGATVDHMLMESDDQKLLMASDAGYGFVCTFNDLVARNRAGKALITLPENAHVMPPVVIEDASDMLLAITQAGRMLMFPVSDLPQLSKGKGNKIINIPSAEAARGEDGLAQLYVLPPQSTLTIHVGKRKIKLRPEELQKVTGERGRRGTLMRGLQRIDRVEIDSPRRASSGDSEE", "sequence (P20083 whole entry)": "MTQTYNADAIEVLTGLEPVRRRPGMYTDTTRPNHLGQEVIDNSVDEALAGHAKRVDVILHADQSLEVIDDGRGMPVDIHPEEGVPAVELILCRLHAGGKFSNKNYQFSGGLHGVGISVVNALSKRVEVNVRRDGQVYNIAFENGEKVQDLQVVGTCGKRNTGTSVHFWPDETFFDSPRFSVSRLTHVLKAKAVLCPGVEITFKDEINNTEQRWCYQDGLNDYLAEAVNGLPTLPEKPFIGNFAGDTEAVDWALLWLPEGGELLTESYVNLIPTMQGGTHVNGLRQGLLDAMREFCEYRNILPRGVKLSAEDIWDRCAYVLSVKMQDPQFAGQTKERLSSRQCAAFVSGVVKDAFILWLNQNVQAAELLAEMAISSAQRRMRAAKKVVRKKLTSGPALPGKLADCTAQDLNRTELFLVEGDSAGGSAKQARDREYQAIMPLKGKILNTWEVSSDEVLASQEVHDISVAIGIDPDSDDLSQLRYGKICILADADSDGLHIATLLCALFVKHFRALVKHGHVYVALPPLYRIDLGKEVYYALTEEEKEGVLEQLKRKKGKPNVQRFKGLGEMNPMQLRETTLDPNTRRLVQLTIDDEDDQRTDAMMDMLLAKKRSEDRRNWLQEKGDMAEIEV", "assay": "E. coli topoisomerase IV decatenation assay", "format": "biochemical"}, "[6]": {"target": "Mycobacterium tuberculosis MurE ligase", "conditions": "read-out: MurE ligase IC50; ATP-dependent MurE ligase; cited from earlier work"}, "[7]": {"system": "multidrug-resistant (MDR) strains of clinically relevant Staphylococcus aureus", "conditions": "natural olympicin A; cited from earlier work"}, "[8]": {"system": "Clostridium difficile", "conditions": "synthetic olympicin A; cited from earlier work"}, "[9]": {"system": "E. faecalis (ATCC 33186)", "assay": "microbe, parasite or virus in culture", "format": "cell-based", "conditions": "Enterococcus faecalis, ATCC33186, read-out: MIC E. faecalis (ATCC 33186)"}, "[10]": {"system": "S. aureus Newman", "assay": "Time kill experiments", "format": "cell-based, Staphylococcus aureus", "conditions": "for type of killing (bactericidal / bacteriostatic): time kill, up to 24 h"}, "[11]": {"system": "S. aureus Newman", "assay": "Selection of spontaneous mutants", "format": "cell-based, Staphylococcus aureus", "conditions": "concentrations between 1× and 4× MIC"}, "[12]": {"system": "Gram-positive bacteria tested (E. faecalis, MSSA, and MRSA)", "assay": "MIC range over the Gram-positive bacteria tested", "format": "cell-based, Enterococcus faecalis, Staphylococcus aureus", "conditions": "range over E. faecalis and S. aureus (MSSA, MRSA) strains"}, "[13]": {"system": "S. aureus Newman", "assay": "microbe, parasite or virus in culture", "format": "cell-based", "conditions": "Staphylococcus aureus, read-out: MIC against S. aureus Newman"}}, "data": [{"smiles": "CC[C@H](C)C(=O)c1c(O)cc(O)cc1OC/C=C(\\C)CCC=C(C)C", "note": "[Compound 2a, (S,E)-1-(2-((3,7-Dimethylocta-2,6-dien-1-yl)oxy)-4,6-dihydroxyphenyl)-2-methylbutan-1-one]", "values": [{"measurement": "MIC", "setting": "[1]", "result": 200, "unit": "µg/mL"}, {"measurement": "effect on macromolecular synthesis (DNA, RNA, protein)", "setting": "[2]", "result": "Several key biosynthetic processes were simultaneously inhibited"}, {"measurement": "effect on membrane potential", "setting": "[3]", "result": "dissipated the membrane potential"}, {"measurement": "IC50", "setting": "[4]", "result": "> 500", "unit": "µM"}, {"measurement": "IC50", "setting": "[5]", "result": "30 to 60", "unit": "µM"}, {"measurement": "IC50", "setting": "[6]", "result": 75, "unit": "µM"}, {"measurement": "MIC against a panel of MDR S. aureus strains", "setting": "[7]", "result": "0.5 to 1", "unit": "µg/mL"}, {"measurement": "previously reported anti S. aureus activity (MIC)", "setting": "[7]", "result": "0.5 to 1", "unit": "µg/mL"}, {"measurement": "MIC against Clostridium difficile", "setting": "[8]", "result": "1 to 2", "unit": "µg/mL"}]}, {"smiles": "CCC(C)C(=O)c1c(O)cc(O)cc1OC/C=C(\\C)CCC=C(C)C", "note": "(stereo not drawn) [Compound 2b, (E)-1-(2-((3,7-Dimethylocta-2,6-dien-1-yl)oxy)-4,6-dihydroxyphenyl)-2-methylbutan-1-one]", "values": [{"measurement": "MIC", "setting": "[9]", "result": 1.56, "unit": "µg/mL"}]}, {"smiles": "CCCCCCCCOc1cc(O)cc(O)c1C(=O)C(C)CC", "note": "(stereo not drawn) [Compound 2e, 1-(2,4-Dihydroxy-6-(octyloxy)phenyl)-2-methylbutan-1-one]", "values": [{"measurement": "IC50", "setting": "[4]", "result": "> 500", "unit": "µM"}, {"measurement": "IC50", "setting": "[5]", "result": "30 to 60", "unit": "µM"}]}, {"smiles": "CC1(C)C2CC=C(/C=C/C(=O)c3ccc(O)cc3O)C1C2", "note": "(stereo not drawn) [Compound 3g, (E)-1-(2,4-Dihydroxyphenyl)-3-(6,6-dimethylbicyclo[3.1.1]hept-2-en-2-yl)prop-2-en-1-one]", "values": [{"measurement": "time required to achieve a 3 log reduction in cells", "setting": "[10]; at its MIC (1×)", "result": "up to 24 h"}, {"measurement": "type of killing (bactericidal / bacteriostatic)", "setting": "[10]", "result": "concentration-dependent killing"}, {"measurement": "frequency of spontaneous mutants", "setting": "[11]", "result": "could not be selected"}, {"measurement": "effect on macromolecular synthesis (DNA, RNA, protein)", "setting": "[2]", "result": "Several key biosynthetic processes were simultaneously inhibited"}, {"measurement": "effect on membrane potential", "setting": "[3]", "result": "dissipated the membrane potential"}, {"measurement": "IC50", "setting": "[4]", "result": "> 500", "unit": "µM"}, {"measurement": "IC50", "setting": "[5]", "result": "60 to 120", "unit": "µM"}]}, {"smiles": "CC1(C)C2CC=C(C3CC(=O)c4ccc(O)cc4O3)C1C2", "note": "(stereo not drawn) [Compound 3j, 2-(6,6-Dimethylbicyclo[3.1.1]hept-2-en-2-yl)-7-hydroxychroman-4-one]", "values": [{"measurement": "MIC range against Gram-positive bacteria tested", "setting": "[12]", "result": "largely inactive"}]}, {"smiles": "CC(C)=CCCC(C)CC1CC(=O)c2c(O)cccc2O1", "note": "(stereo not drawn) [Compound 3l, 2-(2,6-Dimethylhept-5-en-1-yl)-5-hydroxychroman-4-one]", "values": [{"measurement": "MIC range against Gram-positive bacteria tested", "setting": "[12]", "result": "not active"}]}, {"smiles": "CCCCCCCC1CC(=O)c2c(O)cc(O)cc2O1", "note": "(stereo not drawn) [Compound 5f, 2-Heptyl-5,7-dihydroxychroman-4-one]", "values": [{"measurement": "IC50", "setting": "[4]", "result": "> 500", "unit": "µM"}, {"measurement": "IC50", "setting": "[5]", "result": "120 to 250", "unit": "µM"}]}, {"smiles": "CC(C)=CCCC(C)CC1CC(=O)c2c(O)cc(O)cc2O1", "note": "(stereo not drawn) [Compound 5j, 2-(2,6-Dimethylhept-5-en-1-yl)-5,7-dihydroxychroman-4-one]", "values": [{"measurement": "frequency of spontaneous mutants", "setting": "[11]", "result": "could not be selected"}, {"measurement": "effect on macromolecular synthesis (DNA, RNA, protein)", "setting": "[2]", "result": "Several key biosynthetic processes were simultaneously inhibited"}, {"measurement": "effect on membrane potential", "setting": "[3]", "result": "dissipated the membrane potential"}]}, {"smiles": "C=CCOc1ccccc1/C=C/C(=O)c1ccc(O)cc1O", "note": "[Compound 8a, (E)-3-(2-(Allyloxy)phenyl)-1-(2,4-dihydroxyphenyl)prop-2-en-1-one]", "values": [{"measurement": "type of killing (bactericidal / bacteriostatic)", "setting": "[10]", "result": "rapidly bactericidal"}, {"measurement": "frequency of spontaneous mutants", "setting": "[11]", "result": "could not be selected"}, {"measurement": "effect on macromolecular synthesis (DNA, RNA, protein)", "setting": "[2]", "result": "Several key biosynthetic processes were simultaneously inhibited"}, {"measurement": "IC50", "setting": "[4]", "result": "> 500", "unit": "µM"}, {"measurement": "IC50", "setting": "[5]", "result": "250 to 500", "unit": "µM"}]}, {"smiles": "CCCCCCOc1ccccc1/C=C/C(=O)c1ccc(O)cc1O", "note": "[Compound 8b, (E)-1-(2,4-Dihydroxyphenyl)-3-(2-(hexyloxy)phenyl)prop-2-en-1-one]", "values": [{"measurement": "IC50", "setting": "[4]", "result": "> 500", "unit": "µM"}, {"measurement": "IC50", "setting": "[5]", "result": "60 to 120", "unit": "µM"}]}, {"smiles": "O=C(/C=C/c1ccc(N2CCCCC2)cc1)c1ccc(O)cc1O", "note": "[Compound 8d, (E)-1-(2,4-Dihydroxyphenyl)-3-(4-(piperidin-1-yl)phenyl)prop-2-en-1-one]", "values": [{"measurement": "MIC", "setting": "[13]", "result": 6.25, "unit": "µg/mL"}, {"measurement": "type of killing (bactericidal / bacteriostatic)", "setting": "[10]", "result": "entirely bacteriostatic"}, {"measurement": "effect on macromolecular synthesis (DNA, RNA, protein)", "setting": "[2]", "result": "Several key biosynthetic processes were simultaneously inhibited"}, {"measurement": "effect on membrane potential", "setting": "[3]", "result": "dissipated the membrane potential"}, {"measurement": "IC50", "setting": "[4]", "result": "> 500", "unit": "µM"}, {"measurement": "IC50", "setting": "[5]", "result": "500 to 1000", "unit": "µM"}]}, {"smiles": "CCCCCCOc1ccccc1C1CC(=O)c2ccc(O)cc2O1", "note": "(stereo not drawn) [Compound 8j, 2-(2-(Hexyloxy)phenyl)-7-hydroxychroman-4-one]", "values": [{"measurement": "IC50", "setting": "[4]", "result": "> 500", "unit": "µM"}, {"measurement": "IC50", "setting": "[5]", "result": "> 1000", "unit": "µM"}]}, {"smiles": "CCCCCCCCOc1ccccc1C1CC(=O)c2ccc(O)cc2O1", "note": "(stereo not drawn) [Compound 8k, 7-Hydroxy-2-(2-(octyloxy)phenyl)chroman-4-one]", "values": [{"measurement": "IC50", "setting": "[4]", "result": "> 500", "unit": "µM"}, {"measurement": "IC50", "setting": "[5]", "result": "> 1000", "unit": "µM"}]}, {"smiles": "O=C(O)c1cn(C2CC2)c2cc(N3CCNCC3)c(F)cc2c1=O", "note": "[ciprofloxacin]", "values": [{"measurement": "MIC", "setting": "[13]", "result": 0.25, "unit": "µg/mL"}]}, {"smiles": "CC[C@H]1OC(=O)[C@H](C)[C@@H](O[C@H]2C[C@@](C)(OC)[C@@H](O)[C@H](C)O2)[C@H](C)[C@@H](O[C@@H]2O[C@H](C)C[C@H](N(C)C)[C@H]2O)[C@](C)(O)C[C@@H](C)C(=O)[C@H](C)[C@@H](O)[C@]1(C)O", "note": "[erythromycin]", "values": [{"measurement": "MIC", "setting": "[13]", "result": 0.78, "unit": "µg/mL"}]}, {"smiles": "C/C(=C\\C(=O)OCCCCCCCCC(=O)O)C[C@@H]1OC[C@H](C[C@@H]2O[C@H]2[C@@H](C)[C@H](C)O)[C@@H](O)[C@H]1O", "note": "[mupirocin, reference compound]", "values": [{"measurement": "type of killing (bactericidal / bacteriostatic)", "setting": "[10]", "result": "either bacteriostatic or slowly bactericidal"}]}, {"smiles": "CN[C@H](CC(C)C)C(=O)N[C@H]1C(=O)N[C@@H](CC(N)=O)C(=O)N[C@H]2C(=O)N[C@H]3C(=O)N[C@H](C(=O)N[C@H](C(=O)O)c4cc(O)cc(O)c4-c4cc3ccc4O)[C@H](O)c3ccc(c(Cl)c3)Oc3cc2cc(c3O[C@@H]2O[C@H](CO)[C@@H](O)[C@H](O)[C@H]2O[C@H]2C[C@](C)(N)[C@H](O)[C@H](C)O2)Oc2ccc(cc2Cl)[C@H]1O", "note": "[vancomycin, reference compound]", "values": [{"measurement": "type of killing (bactericidal / bacteriostatic)", "setting": "[10]", "result": "either bacteriostatic or slowly bactericidal"}, {"measurement": "effect on membrane potential", "setting": "[3]", "result": "failed to affect the membrane potential"}]}]}
